Laboratory results published in publication PMC5743405 (International Journal of Oncology, 2017).

Key:
ADORA3 = test: PathHunter β-arrestin; assay type: cell-based; settings: 6 μM
Method in brief: (§1)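 β-Arrestin recruitment assay: the enzyme acceptor is fused to β-arrestin and the ED fragment to the GPCR. Recruitment restores β-galactosidase, read by chemiluminescence. % activity = 100% × (test − vehicle)/(max control ligand − vehicle). % inhibition = 100% × (1 − (test − vehicle)/(EC80 control − vehicle)). An agonist hit needs >30% activity and RLU > baseline + 3×SD. An antagonist hit needs >35% inhibition and RLU < EC80 RLU − 3×SD.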

ADRA1B = test: PathHunter β-arrestin; assay type: cell-based; settings: agonist mode, 6 μM
Method in brief: as §1

ADRB2 = test: PathHunter β-arrestin; assay type: cell-based; settings: 6 μM
Method in brief: as §1

CCR5 = test: PathHunter β-arrestin; assay type: cell-based; settings: antagonist mode, 6 μM
Method in brief: (§2)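 Engineered cells express the receptor fused to one β-galactosidase fragment (ED) and β-arrestin fused to the complementing fragment (EA). Receptor activation recruits β-arrestin, which restores enzyme activity, and this is read by chemiluminescence (RLU). Agonist % activity is 100% × (test − vehicle)/(maximal control ligand − vehicle). Antagonist mode is challenged with an EC80 control agonist, and % inhibition is 100% × (1 − (test − vehicle)/(EC80 − vehicle)). Hits require >30% activity or >35% inhibition, plus a 3×SD RLU margin.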

CNR1 = test: PathHunter β-arrestin; assay type: cell-based; settings: antagonist mode, 6 μM
Method in brief: as §2

CRTH2 = test: PathHunter β-arrestin; assay type: cell-based; settings: antagonist mode, 6 μM
Method in brief: as §2

DRD1 = test: PathHunter β-arrestin; assay type: cell-based; settings: antagonist mode, 6 μM
Method in brief: as §2

EDG4 = test: PathHunter β-arrestin; assay type: cell-based; settings: antagonist mode, 6 μM
Method in brief: as §2

GALR2 = test: PathHunter β-arrestin; assay type: cell-based; settings: agonist mode, 6 μM
Method in brief: as §2

HRH3 = test: PathHunter β-arrestin; assay type: cell-based; settings: 6 μM
Method in brief: (§3)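 Vendor-run (DiscoveRx) PathHunter enzyme fragment complementation. β-Arrestin carries the EA fragment and the receptor carries ED; recruitment restores β-gal activity, read by chemiluminescence (RLU). Agonist % activity = vehicle-subtracted RLU relative to max control ligand (gpcrMAX) or to vehicle (orphanMAX). Antagonist % inhibition = 100% × (1 − vehicle-subtracted sample RLU / vehicle-subtracted EC80 agonist control RLU).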

HRH4 = test: PathHunter β-arrestin; assay type: cell-based; settings: antagonist mode, 6 μM
Method in brief: as §3

HTR1A = test: PathHunter β-arrestin; assay type: cell-based; settings: antagonist mode, 6 μM
Method in brief: as §3

HTR2C = test: PathHunter β-arrestin; assay type: cell-based; settings: 6 μM
Method in brief: as §3

MCHR1 = test: PathHunter β-arrestin; assay type: cell-based; settings: 6 μM
Method in brief: as §3

MTNR1A = test: PathHunter β-arrestin; assay type: cell-based; settings: 6 μM
Method in brief: as §3

NPSR1B = test: PathHunter β-arrestin; assay type: cell-based; settings: agonist mode, 6 μM
Method in brief: as §3

PTGER3 = test: PathHunter β-arrestin; assay type: cell-based; settings: 6 μM
Method in brief: (§4)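 β-Arrestin recruitment to GPCR read by β-galactosidase fragment complementation and chemiluminescence. Agonist: % = 100 × (test − vehicle)/(max control ligand − vehicle), hit at >30% and RLU > baseline + 3 SD. Antagonist, against EC80 agonist: % inhibition = 100 × (1 − (test − vehicle)/(EC80 − vehicle)), hit at >35% and RLU < EC80 − 3 SD.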

TBXA2R = test: PathHunter β-arrestin; assay type: cell-based; settings: 6 μM
Method in brief: as §4

VIPR1 = test: PathHunter β-arrestin; assay type: cell-based; settings: antagonist mode, 6 μM
nuclear receptor = test: PathHunter NHR assays, nhrMAX panel, antagonist mode; assay type: cell-based; settings: summary of Table IV
Method in brief: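 Enzyme fragment complementation: NHR nuclear recruitment of a co-activator peptide fusion restores β-galactosidase, read by chemiluminescence. Test compound preincubated 1 h before agonist challenge. % inhibition = 100 × (1 − (test − vehicle RLU)/(EC80 control − vehicle RLU)). Hit requires >35% inhibition and mean RLU below EC80 RLU − 3 × EC80 SD.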

TLR10 = test: western blot, JJ012 cells; assay type: cell-based, human; settings: vs untreated control, overnight incubation

Which “% Activity” value (ADORA3; agonist mode) does the source give for Proline rich polypeptide 1 [PRP-1] here?
Its value is 1%.

What about the “% Inhibition” value (ADORA3; antagonist mode) of the same substance?
The value was −3%.

And the “% Activity” value (ADRA1B)?
Its value is 1%.

What about the “% Activity” value (ADRB2; agonist mode) of the same substance?
The value was 3%.

What about the “% Inhibition” value (ADRB2; antagonist mode) of the same substance?
Its value is −3%.

What about the “% Inhibition” value (CCR5) of the same substance?
Its value is −2%.

What about the “% Inhibition” value (CNR1) of the same substance?
Its value is 2%.

What about the “% Inhibition” value (CRTH2) of the same substance?
The value was −8%.

What about the “% Inhibition” value (DRD1) of the same substance?
Its value is −5%.

And the “% Inhibition” value (EDG4)?
The value was 5%.

And the “% Activity” value (GALR2)?
The value was 1%.

What about the “% Activity” value (HRH3; agonist mode) of the same substance?
The value was 2%.

What about the “% Inhibition” value (HRH3; antagonist mode) of the same substance?
Its value is −6%.

What about the “% Inhibition” value (HRH4) of the same substance?
Its value is −9%.

And the “% Inhibition” value (HTR1A)?
Its value is −5%.

And the “% Activity” value (HTR2C; agonist mode)?
Its value is 1%.

And the “% Inhibition” value (HTR2C; antagonist mode)?
Its value is −3%.

And the “% Activity” value (MCHR1; agonist mode)?
Its value is 1%.

What about the “% Inhibition” value (MCHR1; antagonist mode) of the same substance?
Its value is −4%.

And the “% Activity” value (MTNR1A; agonist mode)?
The value was 2%.

And the “% Inhibition” value (MTNR1A; antagonist mode)?
Its value is −9%.

What about the “% Activity” value (NPSR1B) of the same substance?
The value was 2%.

And the “% Activity” value (PTGER3; agonist mode)?
Its value is 1%.

And the “% Inhibition” value (PTGER3; antagonist mode)?
The value was −2%.

What about the “% Activity” value (TBXA2R; agonist mode) of the same substance?
Its value is 1%.

And the “% Inhibition” value (TBXA2R; antagonist mode)?
The value was −10%.

What about the “% Inhibition” value (VIPR1) of the same substance?
The value was −9%.

What about the nuclear receptor antagonism (nuclear receptor) of the same substance?
Its nuclear receptor antagonism is “neither that this peptide was agonist for orphan receptors (Table III) or agonist/antagonist for nuclear receptor”.

What about the protein expression (TLR10) of the same substance?
The protein expression was “no indication of PRP-1 effect”.
